Measured values published in ChEMBL document CHEMBL2311508, “A natural product inspired hybrid approach towards the synthesis of novel pentamidine based scaffolds as potential anti-parasitic agents” (Bioorg Med Chem Lett, 2013).
Converted amounts (≈) assume the structure as drawn. The source made the active and inactive calls. The calls are words filed in the database; no cut-off is given here.

What was measured:
Leishmania donovani [1] = experiment: Antileishmanial activity against amastigote stage of Leishmania donovani infected in mouse J774A.1 cells assessed as intracellular parasite growth inhibition after 72 hrs by luciferase reporter gene assay; type: functional, organism-based; details: J774.A1, 72 h
Summary of the method: (§1)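 Macrophages seeded at 4 × 10³ cells/100 µL/well in RPMI-1640 with 10% fetal calf serum, 37 °C, CO₂. After 24 h, medium replaced with fresh medium containing stationary-phase promastigotes (4 × 10⁴/100 µL/well), which were phagocytosed and transformed to amastigotes. Compounds added at up to 7 concentrations starting from 40 µM, 72 h at 37 °C. Steady-Glo luciferase read as RLU versus untreated controls; IC50 by logit regression.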

[2] = (§2) Selectivity index, ratio of CC50 for human KB cells to IC50 for amastigote stage of Leishmania donovani infected in mouse J774A.1 cells; type: functional
Summary of the method: (§3)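 SI = CC50 in KB cells (72 h MTT, nonlinear regression) divided by IC50 against intracellular amastigotes (72 h luciferase assay in infected macrophages, logit regression).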

[3] = (§4) Cytotoxicity against human KB cells after 72 hrs by MTT assay; type: cell-based; details: KB cells
Summary of the method: (§5)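 Mammalian cells exposed to compound dilutions for 72 h; MTT used for detection (modified Mosmann method). CC50 derived by nonlinear regression.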

KB [4] = experiment: as §2; type: functional; summary of the method: as §3
KB [5] = experiment: as §4; type: cell-based; details: kb, 72 h; summary of the method: as §5
Leishmania donovani [6] = experiment: Antileishmanial activity against amastigote stage of Leishmania donovani infected in mouse J774A.1 cells assessed as intracellular parasite growth inhibition at 40 uM after 72 hrs by luciferase reporter gene assay; type: functional, organism-based; summary of the method: as §1
[7] = Cytotoxicity against african green monkey Vero cells after 72 hrs by MTT assay; type: cell-based; details: chlorocebus sabaeus; summary of the method: as §5
Plasmodium falciparum [8] = experiment: Antimalarial activity against chloroquine-sensitive Plasmodium falciparum 3D7 assessed as parasite growth inhibition after 72 hrs by MSF assay; type: functional, organism-based; details: 3D7, 72 h
Summary of the method: (§6)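 P. falciparum cultures in RPMI-1640-FBS; DMSO stock 5 mg/ml, test dilutions in culture medium; duplicate wells; 1.0% parasitized cell suspension at 0.8% parasitaemia; 37 °C, 5% CO2 in air, 72 h. Lysis buffer with SYBR Green I added, 1 h at 37 °C; fluorescence read at 485/530 nm excitation/emission as RFU. Chloroquine reference. IC50 in ng/mL.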

[9] = Selectivity index, ratio of CC50 for african green monkey Vero cells to IC50 for chloroquine-sensitive Plasmodium falciparum 3D7; type: functional
Plasmodium falciparum [10] = experiment: Antimalarial activity against chloroquine-resistant Plasmodium falciparum K1 assessed as parasite growth inhibition after 72 hrs by MSF assay; type: functional, organism-based; details: K1, 72 h; summary of the method: as §6

## O=C(/C=C/c1ccc(OCCCCCOc2ccc(/C=C/C(=O)c3ccccc3)cc2)cc1)c1ccccc1
Leishmania donovani [1]
  IC50: 1650 nM
[2]
  Ratio CC50/IC50: >242.42
[3]
  CC50 at 72 h: > 400000 nM

## SODIUM ANTIMONY GLUCONATE [listing 1 of 2 here]
KB [4]
  Ratio CC50/IC50: 5.53

## SODIUM ANTIMONY GLUCONATE [listing 2 of 2 here]
KB [5]
  CC50: 398 µg/mL

## O=Cc1ccc(OCCCCCOc2ccc(/C=C/C(=O)c3ccc(Br)cc3)cc2)cc1
Leishmania donovani [6]
  growth inhibition (GI): inactive

## COc1ccc(C(=O)/C=C/c2ccc(OCCCCCOc3ccc(/C=C/C(=O)c4ccc(OC)c(OC)c4)cc3)cc2)cc1OC
Leishmania donovani [6]
  growth inhibition (GI): inactive

## COc1ccc(C(=O)/C=C/c2ccc(OCCCCCOc3ccc(C=O)cc3)cc2)cc1OC
Leishmania donovani [1]
  IC50: 28400 nM
[2]
  Ratio CC50/IC50: 0.49
[3]
  CC50 at 72 h: 13900 nM

## CCN(CC)CCCC(C)Nc1ccnc2cc(Cl)ccc12 (stereo not drawn) [CHLOROQUINE]
[7]
  CC50 at 72 h: 75 µg/mL (≈ 234 µM)

## N=C(N)c1ccc(OCCCCCOc2ccc(C(=N)N)cc2)cc1 [PENTAMIDINE]
Leishmania donovani [1]
  IC50: 20400 nM
[2]
  Ratio CC50/IC50: 2.58
[3]
  CC50 at 72 h: 52700 nM

## CCCCCCCCCCCCCCCCOP(=O)([O-])OCC[N+](C)(C)C [MILTEFOSINE]
[2]
  Ratio CC50/IC50: 0.25

## Cc1cc(NCc2ccc(F)cc2)nc(Nc2ccc(OCCCCCOc3ccc(Nc4nc(C)cc(NCc5ccc(F)cc5)n4)cc3)cc2)n1
Plasmodium falciparum [8]
  IC50: 0.0394 µg/mL (≈ 0.055 µM)
[9]
  Ratio CC50/IC50: 1051.51
[7]
  CC50 at 72 h: 41.4 µg/mL (≈ 57.8 µM)
Leishmania donovani [1]
  IC50: 1410 nM
[2]
  Ratio CC50/IC50: 6.16
[3]
  CC50 at 72 h: 8680 nM
Plasmodium falciparum [10]
  IC50: 0.358 µg/mL (≈ 0.5 µM)

## COc1ccc(CNc2cc(C)nc(Nc3ccc(OCCCCCOc4ccc(Nc5nc(C)cc(NCc6ccc(OC)cc6)n5)cc4)cc3)n2)cc1
Plasmodium falciparum [8]
  IC50: 0.0117 µg/mL (≈ 0.0158 µM)
[9]
  Ratio CC50/IC50: 288.28
[7]
  CC50 at 72 h: 3.37 µg/mL (≈ 4.55 µM)
Leishmania donovani [1]
  IC50: 570 nM
[2]
  Ratio CC50/IC50: 3.7
[3]
  CC50 at 72 h: 2110 nM
Plasmodium falciparum [10]
  IC50: 0.0236 µg/mL (≈ 0.0319 µM)

## Nc1nc(-c2ccccc2)cc(-c2ccc(OCCCCCOc3ccc(-c4cc(-c5ccccc5)nc(N)n4)cc3)cc2)n1
Leishmania donovani [1]
  IC50: 960 nM
[2]
  Ratio CC50/IC50: >242.42
[3]
  CC50 at 72 h: > 400000 nM

## Cc1cc(NC2CCCC2)nc(Nc2ccc(OCCCCCOc3ccc(Nc4nc(C)cc(NC5CCCC5)n4)cc3)cc2)n1
Plasmodium falciparum [8]
  IC50: 0.313 µg/mL (≈ 0.492 µM)
[9]
  Ratio CC50/IC50: 57.71
[7]
  CC50 at 72 h: 18.1 µg/mL (≈ 28.4 µM)
Leishmania donovani [1]
  IC50: 1530 nM
[2]
  Ratio CC50/IC50: 1.11
[3]
  CC50 at 72 h: 1690 nM

## Cc1cc(N2CCOCC2)nc(Nc2ccc(OCCCCCOc3ccc(Nc4nc(C)cc(N5CCOCC5)n4)cc3)cc2)n1
Plasmodium falciparum [8]
  IC50: 0.264 µg/mL (≈ 0.412 µM)
[9]
  Ratio CC50/IC50: 7.82
[7]
  CC50 at 72 h: 2.06 µg/mL (≈ 3.21 µM)
Leishmania donovani [1]
  IC50: 1180 nM
[2]
  Ratio CC50/IC50: 4.67
[3]
  CC50 at 72 h: 5510 nM

## CCN1CCN(c2cc(C)nc(Nc3ccc(OCCCCCOc4ccc(Nc5nc(C)cc(N6CCN(CC)CC6)n5)cc4)cc3)n2)CC1
Plasmodium falciparum [8]
  IC50: 0.0451 µg/mL (≈ 0.065 µM)
[9]
  Ratio CC50/IC50: 157.9
[7]
  CC50 at 72 h: 7.13 µg/mL (≈ 10.3 µM)
Leishmania donovani [1]
  IC50: 300 nM
[2]
  Ratio CC50/IC50: 12.17
[3]
  CC50 at 72 h: 3650 nM
Plasmodium falciparum [10]
  IC50: 0.0221 µg/mL (≈ 0.0318 µM)

## Cc1cc(N2CCN(C)CC2)nc(Nc2ccc(OCCCCCOc3ccc(Nc4nc(C)cc(N5CCN(C)CC5)n4)cc3)cc2)n1
Plasmodium falciparum [8]
  IC50: 0.245 µg/mL (≈ 0.367 µM)
[9]
  Ratio CC50/IC50: 43.97
[7]
  CC50 at 72 h: 10.8 µg/mL (≈ 16.2 µM)
Leishmania donovani [1]
  IC50: 810 nM
[2]
  Ratio CC50/IC50: 3.62
[3]
  CC50 at 72 h: 2930 nM

## Cc1cc(NCc2ccccc2)nc(Nc2ccc(OCCCCCOc3ccc(Nc4nc(C)cc(NCc5ccccc5)n4)cc3)cc2)n1
Plasmodium falciparum [8]
  IC50: 0.0514 µg/mL (≈ 0.0756 µM)
[9]
  Ratio CC50/IC50: 429.15
[7]
  CC50 at 72 h: 22.1 µg/mL (≈ 32.4 µM)
Leishmania donovani [1]
  IC50: 1670 nM
[2]
  Ratio CC50/IC50: 15.6
[3]
  CC50 at 72 h: 26000 nM
Plasmodium falciparum [10]
  IC50: 0.383 µg/mL (≈ 0.562 µM)

## Cc1cc(N2CCN(c3ccccc3)CC2)nc(Nc2ccc(OCCCCCOc3ccc(Nc4nc(C)cc(N5CCN(c6ccccc6)CC5)n4)cc3)cc2)n1
Plasmodium falciparum [8]
  IC50: 0.0592 µg/mL (≈ 0.0749 µM)
[9]
  Ratio CC50/IC50: 1688
[7]
  CC50 at 72 h: 100 µg/mL (≈ 126 µM)
Leishmania donovani [1]
  IC50: 1720 nM
[2]
  Ratio CC50/IC50: >232
[3]
  CC50 at 72 h: > 400000 nM
Plasmodium falciparum [10]
  IC50: 0.0531 µg/mL (≈ 0.0671 µM)

## Cc1cc(NC2CC2)nc(Nc2ccc(OCCCCCOc3ccc(Nc4nc(C)cc(NC5CC5)n4)cc3)cc2)n1
Plasmodium falciparum [8]
  IC50: 0.00625 µg/mL (≈ 0.0108 µM)
[9]
  Ratio CC50/IC50: 89.6
[7]
  CC50 at 72 h: 0.56 µg/mL (≈ 0.964 µM)
Leishmania donovani [1]
  IC50: 420 nM
[2]
  Ratio CC50/IC50: 6.38
[3]
  CC50 at 72 h: 2680 nM
Plasmodium falciparum [10]
  IC50: 0.0113 µg/mL (≈ 0.0194 µM)
